Laboratory results published in ChEMBL document CHEMBL3526015, “Metabolism of the c-Fos/activator protein-1 inhibitor T-5224 by multiple human UDP-glucuronosyltransferase isoforms” (Drug Metab Dispos, 2011).

How the values were obtained:
[1] = biological target: T1, UDP-glucuronosyltransferase 1A3 (Homo sapiens, UniProt P35503); assay: Drug metabolism assessed as Vmax/Km ratio for human UGT1A3-mediated T-5224 hydroxyl O-glucuronide formation per mg protein after 10 to 60 mins in presence of UDP-glucuronic acid by HPLC method; format: ADME; settings: recombinant enzyme
T1 sequence (P35503 whole entry): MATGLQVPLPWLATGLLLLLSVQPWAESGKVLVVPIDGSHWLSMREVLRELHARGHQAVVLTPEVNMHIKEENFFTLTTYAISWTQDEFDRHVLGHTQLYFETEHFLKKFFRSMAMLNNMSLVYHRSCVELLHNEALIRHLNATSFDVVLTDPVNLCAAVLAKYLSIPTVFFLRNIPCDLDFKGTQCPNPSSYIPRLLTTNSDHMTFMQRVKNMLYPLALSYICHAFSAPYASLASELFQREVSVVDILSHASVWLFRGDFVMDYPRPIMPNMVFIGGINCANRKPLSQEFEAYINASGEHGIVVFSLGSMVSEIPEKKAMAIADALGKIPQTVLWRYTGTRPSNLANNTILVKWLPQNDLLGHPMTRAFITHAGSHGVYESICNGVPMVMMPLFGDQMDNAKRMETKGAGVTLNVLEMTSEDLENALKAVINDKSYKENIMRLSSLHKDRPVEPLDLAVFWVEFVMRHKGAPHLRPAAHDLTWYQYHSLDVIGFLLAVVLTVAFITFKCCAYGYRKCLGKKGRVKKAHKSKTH
Procedure, shortened: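 Kinetics used recombinant UGT1A1, 1A3 or 1A8 (0.1 mg protein/mL) with T-5224 at 1–50 μM, 2 mM UDPGA and 60 min at 37°C, in triplicate. G2/G3 were measured by HPLC at 290 nm and fitted to a substrate-inhibition model (Vmax, Km, Ksi). UGT content was quantified by immunoblot, and kcat = Vmax/E0 was derived from it.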

Cytochrome P450 2A6 = biological target: T2, Cytochrome P450 2A6 (Homo sapiens, UniProt P11509); assay: Drug metabolism assessed as human CYP2A6-mediated metabolite formation at 2 uM after 30 mins by HPLC method; format: ADME; settings: recombinant enzyme, 0.5 h
T2 sequence (P11509 whole entry): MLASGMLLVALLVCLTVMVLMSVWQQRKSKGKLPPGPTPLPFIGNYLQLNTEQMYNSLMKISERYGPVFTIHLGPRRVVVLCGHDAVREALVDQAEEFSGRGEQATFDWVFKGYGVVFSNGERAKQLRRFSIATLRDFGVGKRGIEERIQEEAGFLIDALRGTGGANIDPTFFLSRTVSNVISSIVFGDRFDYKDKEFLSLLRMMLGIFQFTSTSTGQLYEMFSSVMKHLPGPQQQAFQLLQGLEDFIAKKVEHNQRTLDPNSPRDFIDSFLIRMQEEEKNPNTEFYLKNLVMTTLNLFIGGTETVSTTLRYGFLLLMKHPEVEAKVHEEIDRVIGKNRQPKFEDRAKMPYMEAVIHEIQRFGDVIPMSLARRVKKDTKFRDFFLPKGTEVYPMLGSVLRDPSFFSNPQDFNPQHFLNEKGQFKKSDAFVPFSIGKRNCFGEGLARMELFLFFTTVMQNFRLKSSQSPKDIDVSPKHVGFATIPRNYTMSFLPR
Procedure, shortened: (§1)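 Each recombinant human P450 was used at 50 pmol/mL with an NADPH-generating system and 2 μM 14C-T-5224 (0.5% DMSO final). Buffer was 100 mM Tris-HCl pH 7.5, except 100 mM potassium phosphate pH 7.4 for CYP2A6 and CYP2C9*1. Incubation ran 30 min at 37°C and was stopped with acetonitrile/methanol. Radioactive metabolite peaks were detected by C18 HPLC.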

Liver microsome = assay: Drug metabolism in human liver microsomes assessed as Vmax/Km ratio for T-5224 hydroxyl O-glucuronide formation per mg protein after 10 to 60 mins by HPLC method; format: ADME
Procedure, shortened: (§2)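 Pooled liver (0.5 mg protein/mL) or intestinal (0.25 mg protein/mL) microsomes in 50 mM Tris-HCl pH 7.5, 8 mM MgCl2, alamethicin, 2% DMSO. T-5224 at 1–50 μM, 5 min preincubation at 37°C, started with 2 mM UDPGA. Incubated 10 min, or 20 min for intestinal microsomes at 1–5 μM. Acetonitrile stop, glucuronides by HPLC at 290 nm. Triplicates fitted to a substrate-inhibition model.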

Cytochrome P450 2E1 = Cytochrome P450 2E1 (Homo sapiens, UniProt P05181); assay: Drug metabolism assessed as human CYP2E1-mediated metabolite formation at 2 uM after 30 mins by HPLC method; format: ADME; settings: recombinant enzyme, 0.5 h; procedure, shortened: as §1
[2] = Drug metabolism assessed as human CYP2D6*1-mediated metabolite formation at 2 uM after 30 mins by HPLC method; format: ADME; settings: 0.5 h; procedure, shortened: as §1
[3] = biological target: T3, UDP-glucuronosyltransferase 1A1 (Homo sapiens, UniProt P22309); assay: Drug metabolism assessed as human UGT1A1-mediated T-5224 acyl O-glucuronide formation at 10 uM […] in presence of beta-estradiol by HPLC method; format: ADME; settings: recombinant enzyme
T3 sequence (P22309 whole entry): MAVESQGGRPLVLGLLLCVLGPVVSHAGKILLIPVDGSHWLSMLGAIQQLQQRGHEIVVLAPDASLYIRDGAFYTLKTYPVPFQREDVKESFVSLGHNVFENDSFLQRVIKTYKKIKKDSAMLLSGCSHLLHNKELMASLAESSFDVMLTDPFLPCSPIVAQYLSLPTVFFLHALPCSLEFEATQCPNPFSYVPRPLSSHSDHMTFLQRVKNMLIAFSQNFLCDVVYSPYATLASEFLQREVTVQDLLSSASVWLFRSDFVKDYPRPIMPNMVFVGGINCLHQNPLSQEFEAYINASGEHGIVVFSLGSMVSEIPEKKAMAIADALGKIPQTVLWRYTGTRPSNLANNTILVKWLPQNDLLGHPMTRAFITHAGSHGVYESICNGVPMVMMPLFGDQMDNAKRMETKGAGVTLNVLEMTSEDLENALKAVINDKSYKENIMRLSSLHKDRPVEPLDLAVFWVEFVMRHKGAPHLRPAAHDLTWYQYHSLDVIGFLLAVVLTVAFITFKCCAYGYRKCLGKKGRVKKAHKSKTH
Procedure, shortened: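 Pooled human liver microsomes or recombinant UGT1A1 were incubated with 10 μM T-5224, 2 mM UDPGA and β-estradiol at 0–500 μM (2% DMSO), in Tris-HCl/MgCl2/alamethicin buffer. Incubation was 10 min (liver microsomes) or 60 min (UGT1A1) at 37°C. G2/G3 were read by HPLC at 290 nm, as mean ± SD, n = 3.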

[4] = biological target: T3, UDP-glucuronosyltransferase 1A1; assay: Substrate inhibition of human UGT1A1-mediated T-5224 acyl O-glucuronide formation after 10 to 60 mins in presence of UDP-glucuronic acid by HPLC method; format: ADME
Procedure, shortened: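 Recombinant human UGT1A1, UGT1A3 or UGT1A8 from baculovirus-infected insect cells (0.1 mg protein/mL) in 50 mM Tris-HCl pH 7.5, 8 mM MgCl2, alamethicin, 2% DMSO. T-5224 at 1–50 μM with 2 mM UDPGA for 60 min at 37°C. HPLC with UV at 290 nm. Triplicates fitted to a substrate-inhibition model. kcat uses UGT content quantified by immunoblot against recombinant UGT1A1/UGT2B4 standards.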

[5] = Substrate inhibition of T-5224 hydroxyl O-glucuronide formation in human intestinal microsomes after 10 to 60 mins by HPLC method; set-up: species or system Intestine, Microsome; procedure, shortened: as §2

Cytochrome P450 2E1, sequence (P05181 whole entry): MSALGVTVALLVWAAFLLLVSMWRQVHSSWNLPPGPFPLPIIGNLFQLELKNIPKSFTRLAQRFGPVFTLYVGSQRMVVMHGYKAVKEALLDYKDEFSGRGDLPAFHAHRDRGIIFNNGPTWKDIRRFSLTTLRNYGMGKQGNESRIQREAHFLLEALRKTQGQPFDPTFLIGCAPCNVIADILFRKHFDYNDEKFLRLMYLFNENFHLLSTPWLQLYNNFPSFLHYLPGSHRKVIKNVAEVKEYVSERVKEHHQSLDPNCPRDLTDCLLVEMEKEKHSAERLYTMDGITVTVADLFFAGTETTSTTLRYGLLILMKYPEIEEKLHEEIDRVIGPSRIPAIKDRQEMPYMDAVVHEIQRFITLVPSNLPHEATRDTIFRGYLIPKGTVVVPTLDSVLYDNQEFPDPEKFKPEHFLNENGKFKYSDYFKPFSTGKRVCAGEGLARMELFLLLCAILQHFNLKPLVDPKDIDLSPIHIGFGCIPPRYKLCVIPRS

Vmax/Km [1]: 47.5 µL/min | Drug metabolism (Cytochrome P450 2A6): metabolite_not_detected | Vmax/Km (Liver microsome): 19.5 µL/min | Drug metabolism (Cytochrome P450 2E1): metabolite_not_detected | Drug metabolism [2]: metabolite_not_detected | Drug metabolism [3]: metabolite_not_detected | Ki [4]: 1.54 µM | Ki [5]: 58 µM
Structure (SMILES): O=C(O)CCc1cc(C(=O)c2ccc(OC3CCCC3)cc2O)ccc1OCc1ccc2c(O)noc2c1
